In PMC6030940 (International Journal of Nanomedicine, 2018):
“Also recorded” adds a separate entry of the source.

Key:
[1] = tested on: Pgp mRNA in T84 cells; conditions: 10 µM, 72 h; cited from earlier work
[2] = target: T1, Pgp (Homo sapiens, UniProt P08183); assay: Cellular uptake of BBR in MDCK-MDR1 cells; format: cell-based; conditions: BS20 8.1 µM, BBR 100 µM, 37°C, 90 min
[3] = target: T1, Pgp; assay: Cellular uptake of Rhodamine123 by MDCK-MDR1 cells; format: cell-based; conditions: 37°C, 90 min, Figure 2
[4] = tested on: Pgp protein expression in MDCK-MDR1 cells; assay: Cellular Pgp protein expression, Western blotting; format: cell-based; conditions: BS20 5 or 10 µM, 3 h and 24 h
[5] = tested on: Pgp mRNA expression in MDCK-MDR1 cells; assay: Pgp mRNA expression, real-time quantitative PCR; format: cell-based; conditions: normalized to GAPDH
Method in brief: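 MDCK-MDR1 cells (DMEM, 10% FBS, 37°C, 5% CO2) were exposed to the test surfactant for 3 or 24 h. Total RNA was kit-extracted and reverse-transcribed with gDNA eraser. qPCR ran 95°C 30 s, then 40 cycles of 95°C 5 s and 60°C 30 s, followed by melt-curve analysis. Pgp expression was normalised to GAPDH by the 2−ΔΔCq method.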

[6] = tested on: intracellular ATP in MDCK-MDR1 cells; assay: Intracellular ATP level, ATPlite luminescence assay; format: cell-based, canine; conditions: BS20 5 or 10 µM
Method in brief: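 MDCK-MDR1 cells were seeded at 1 × 10^4 cells/well, left to adhere overnight, then exposed to the test surfactant at 5 or 10 μM for 3 or 24 h. Cells were lysed by three freeze-thaw cycles in lysis reagent. Substrate reagent was added and plates rocked 10 min at room temperature. ATPlite luminescence was read on a plate reader.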

[7] = Morphology and size by scanning electron microscopy; format: physicochemical; conditions: SEM images
Method in brief: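 Samples were fixed on SEM stubs with double-sided adhesive tape and coated with Au. They were imaged by scanning electron microscopy at 15 kV acceleration voltage.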

[8] = no reference given; cited from earlier work
[9] = target: human Pgp membrane (Homo sapiens, UniProt P08183); assay: Pgp ATPase activity, Pgp-Glo assay system; conditions: 37°C, 120 min
[10] = tested on: Caco-2 monolayer; conditions: previous study; cited from earlier work
[11] = has been reported; cited from earlier work
[12] = tested on: MDCK-MDR1 cell monolayer; assay: Bidirectional transport across MDCK-MDR1 cell monolayer; conditions: BBR in the presence of 10 µM verapamil
[13] = tested on: P-gp (MDR1); assay: as above; conditions: dog, MDCK-MDR1, pH 7.4
[14] = tested on: Pgp; assay: as above; conditions: dog, MDCK-MDR1, pH 7.4
[15] = tested on: Pgp expression in kidney cancer cells; conditions: 5 ng/mL, 72 h; cited from earlier work

T1 sequence (P08183 whole entry): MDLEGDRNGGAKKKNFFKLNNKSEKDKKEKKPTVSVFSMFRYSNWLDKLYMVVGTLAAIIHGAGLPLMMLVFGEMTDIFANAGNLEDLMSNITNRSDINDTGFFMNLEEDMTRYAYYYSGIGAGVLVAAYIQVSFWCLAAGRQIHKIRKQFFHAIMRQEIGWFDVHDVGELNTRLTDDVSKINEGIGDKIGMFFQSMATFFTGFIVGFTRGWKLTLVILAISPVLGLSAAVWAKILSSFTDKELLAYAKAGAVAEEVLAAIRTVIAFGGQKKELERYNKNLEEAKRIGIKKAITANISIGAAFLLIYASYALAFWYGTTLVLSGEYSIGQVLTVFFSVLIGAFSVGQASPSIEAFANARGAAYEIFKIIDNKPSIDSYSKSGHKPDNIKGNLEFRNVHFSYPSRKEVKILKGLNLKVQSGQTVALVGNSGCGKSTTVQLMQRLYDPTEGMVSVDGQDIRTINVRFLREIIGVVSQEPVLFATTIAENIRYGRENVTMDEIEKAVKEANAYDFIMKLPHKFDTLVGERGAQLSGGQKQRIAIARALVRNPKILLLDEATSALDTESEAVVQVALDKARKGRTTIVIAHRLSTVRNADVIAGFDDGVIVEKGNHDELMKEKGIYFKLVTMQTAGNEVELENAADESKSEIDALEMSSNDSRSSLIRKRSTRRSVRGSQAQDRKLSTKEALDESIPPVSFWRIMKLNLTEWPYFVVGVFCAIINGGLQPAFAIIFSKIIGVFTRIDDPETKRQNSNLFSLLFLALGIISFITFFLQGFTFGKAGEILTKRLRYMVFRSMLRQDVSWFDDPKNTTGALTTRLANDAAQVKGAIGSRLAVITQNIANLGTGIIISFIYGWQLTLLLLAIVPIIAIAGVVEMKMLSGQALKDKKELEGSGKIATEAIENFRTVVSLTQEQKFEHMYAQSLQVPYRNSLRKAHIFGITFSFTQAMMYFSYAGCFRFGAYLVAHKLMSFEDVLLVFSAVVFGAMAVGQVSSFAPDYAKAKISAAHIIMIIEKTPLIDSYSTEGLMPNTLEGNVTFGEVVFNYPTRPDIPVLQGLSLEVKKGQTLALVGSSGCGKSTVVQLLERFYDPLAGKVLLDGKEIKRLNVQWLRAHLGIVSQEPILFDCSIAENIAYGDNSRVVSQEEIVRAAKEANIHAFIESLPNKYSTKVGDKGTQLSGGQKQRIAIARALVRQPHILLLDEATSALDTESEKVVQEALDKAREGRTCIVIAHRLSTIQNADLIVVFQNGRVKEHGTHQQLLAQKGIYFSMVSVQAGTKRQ
human Pgp membrane, sequence (P08183 whole entry): as above

Compound: C=C[C@H]1C[N@@]2CC[C@H]1C[C@@H]2[C@@H](O)c1ccnc2ccc(OC)cc12 [quinidine]
- increase of mRNA levels of Pgp [1]: 3.8 fold

Compound: CC(C)CN(C[C@@H](O)[C@H](Cc1ccccc1)NC(=O)O[C@H]1CCOC1)S(=O)(=O)c1ccc(N)cc1 [amprenavir]
- increase of mRNA levels of Pgp [1]: 5.1 fold

Compound: polyoxyethylene (20) stearyl ether [BS20]
- increase of cellular uptake of BBR vs BBR group [2]: 4.1 fold
- effect on intracellular accumulation of Rho123 [3]: presented the most potency on increasing the intracellular accumulation of Rho123
- Pgp protein expression [4]: no significant changes in Pgp protein expression
- Pgp mRNA expression ([5]; BS20 5 µM, 3 h): 0.9 fold
- Pgp mRNA expression ([5]; BS20 5 µM, 24 h): 2.3 fold
- Pgp mRNA expression ([5]; BS20 10 µM, 3 h): 1.4 fold
- Pgp mRNA expression ([5]; BS20 10 µM, 24 h): 3.8 fold
- activity of intracellular ATP ([6]; 3 h): dose-dependently inhibited; also recorded: inhibited the activity of intracellular ATP
- activity of intracellular ATP ([6]; 24 h): reversed to normal level
- size by SEM [7]: > 5 µm
- critical micelle concentration [8]: 0.006 mM
- stimulation of Pgp-ATPase activity vs normal control (basal level) ([9]; BS20 5 µM): 3.5 fold
- stimulation of Pgp-ATPase activity vs normal control (basal level) ([9]; BS20 10 µM): 4.5 fold

Compound: D-α-Tocopherol polyethylene glycol 1000 succinate [TPGS]
- effect on intracellular accumulation of Rho123 [3]: most powerful nonionic surfactant with the function of Pgp inhibition
- critical micelle concentration [8]: 0.02 mM

Compound: polyoxyethylene (23) lauryl ether [Brij-35]
- permeation of bis(12)-hupyridone through Caco-2 monolayer [10]: significantly increase the permeation

Compound: COc1ccc2cc3[n+](cc2c1OC)CCc1cc2c(cc1-3)OCO2 [BBR, Berberine]
- size by SEM [7]: 1–2 µm
- oral bioavailability [11]: < 1%
- absorptive quotient (AQ) [12]: 0.344
- secretory quotient (SQ) [12]: 1.16
- efflux ratio at 120 min, 10 µM [13]: 7.12
- Papp A→B at 120 min, 10 µM [14]: 0.4 ± 0.01 ×10⁻⁶ cm/s
- Papp B→A at 120 min, 10 µM [14]: 2.85 ± 0.04 ×10⁻⁶ cm/s

Compound: C/C=C1\NC(=O)[C@H]2CSSCC/C=C/[C@H](CC(=O)N[C@H](C(C)C)C(=O)N2)OC(=O)[C@H](C(C)C)NC1=O [depsipeptide]
- increased expression levels of Pgp [15]: 6.3 fold
